This note sets out measurements from ChEMBL document CHEMBL1150273, “Aza-peptidyl Michael acceptors. A new class of potent and selective inhibitors of asparaginyl endopeptidases (legumains) from evolutionarily diverse pathogens” (J Med Chem, 2008).

A short description of data set [1]: Inhibition of Trichomonas vaginalis G3 AE1 expressed in Pichia pastoris after 20 mins. The essentials:
(§1)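 Recombinant AE zymogens expressed in Pichia pastoris; SmAE and TvAE1 autoactivated in 0.5 M sodium acetate, 4 mM DTT, pH 4.5, 37 °C, 3 h to overnight; IrAE used without activation. Buffer 0.1 M citrate phosphate, 4 mM DTT, pH 6.8 (SmAE, TvAE1) or pH 5.5 (IrAE). Inhibitor 2.0–0.0002 µM final, 20 min preincubation at room temperature; 10 µM final Cbz-Ala-Ala-Asn-AMC, 20 min; IC50 from RFU/min vs concentration.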

A short description of data set [2]: Inhibition of Ixodes ricinus AE expressed in Pichia pastoris after 20 mins. In a few lines: as §1
Data set [3] concerns Schistosoma mansoni. Kind of data set: (§2) Inhibition of Schistosoma mansoni AE expressed in Pichia pastoris after 20 mins. In a few lines:
as §1

The species named for data set [4] is Sus scrofa. Description: Inhibition of pig AE assessed as ratio of pseudo-first-order inhibition rate constant to inhibitor concentration. The essentials: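 Pig AE in 39.5 mM citric acid, 121 mM Na2HPO4, 1 mM EDTA, 0.1% CHAPS, 0.015% Brij, 1 mM DTT.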
A short description of data set [5]: as §2. The essentials: as §1
Data set [6] has as its target T1, Caspase-3 (Homo sapiens) (UniProt P42574).
T1 sequence (whole entry): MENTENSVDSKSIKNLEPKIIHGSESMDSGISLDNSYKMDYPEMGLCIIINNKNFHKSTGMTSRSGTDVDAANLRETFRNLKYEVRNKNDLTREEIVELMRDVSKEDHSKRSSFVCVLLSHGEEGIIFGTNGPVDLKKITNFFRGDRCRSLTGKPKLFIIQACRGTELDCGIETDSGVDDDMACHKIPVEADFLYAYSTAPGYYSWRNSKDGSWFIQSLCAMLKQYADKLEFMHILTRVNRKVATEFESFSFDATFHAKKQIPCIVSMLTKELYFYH
Description: Inhibition of caspase 3 assessed as ratio of pseudo-first-order inhibition rate constant to inhibitor concentration. In a few lines: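 Caspase-3 (1 nM final) preactivated 10 min at 37 °C in 40 mM Pipes, 200 mM NaCl, 0.2% CHAPS, 20% sucrose mixed 1:1 with 20 mM DTT, pH 7.2; enzyme added to inhibitor plus Ac-Asp-Glu-Val-Asp-AMC; progress curves 20 min at 37 °C (ex 360, em 465 nm); duplicates; rates corrected for substrate (KM 9.7 µM).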

Data set [7] has as its target T2, Caspase-6 (Homo sapiens) (UniProt P55212).
T2 sequence (whole entry): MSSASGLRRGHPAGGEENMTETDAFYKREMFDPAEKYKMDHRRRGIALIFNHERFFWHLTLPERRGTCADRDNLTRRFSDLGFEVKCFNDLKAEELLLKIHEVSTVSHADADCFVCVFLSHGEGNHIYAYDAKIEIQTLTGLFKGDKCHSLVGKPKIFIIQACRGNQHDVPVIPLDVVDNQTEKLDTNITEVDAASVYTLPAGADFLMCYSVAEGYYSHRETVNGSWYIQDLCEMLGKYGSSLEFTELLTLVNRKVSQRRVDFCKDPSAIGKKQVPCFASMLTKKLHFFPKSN
Description: Inhibition of caspase 6 assessed as ratio of pseudo-first-order inhibition rate constant to inhibitor concentration. The essentials:
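Caspase-6 at 5 nM final, assayed in the same Pipes/NaCl/CHAPS/sucrose/DTT buffer, pH 7.2, 37 °C with Ac-Asp-Glu-Val-Asp-AMC by the progress curve method; inhibitor stocks 5 × 10^-3 to 2.42 × 10^-6 M in DMSO; rates corrected for substrate using KM 236.35 µM.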

The target of data set [8] is Caspase-8 (Homo sapiens) (UniProt Q14790). Kind of data set: Inhibition of caspase 8 assessed as ratio of pseudo-first-order inhibition rate constant to inhibitor concentration. The essentials: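 Caspase-8 at 50 nM final, assayed in the same Pipes/NaCl/CHAPS/sucrose/DTT buffer, pH 7.2, 37 °C with Ac-Asp-Glu-Val-Asp-AMC by the progress curve method; inhibitor stocks 5 × 10^-3 to 2.42 × 10^-6 M in DMSO; rates corrected for substrate using KM 6.79 µM.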

Data set [9] concerns the target T3, Calpain-1 catalytic subunit (Homo sapiens) (UniProt P07384).
T3 sequence (whole entry): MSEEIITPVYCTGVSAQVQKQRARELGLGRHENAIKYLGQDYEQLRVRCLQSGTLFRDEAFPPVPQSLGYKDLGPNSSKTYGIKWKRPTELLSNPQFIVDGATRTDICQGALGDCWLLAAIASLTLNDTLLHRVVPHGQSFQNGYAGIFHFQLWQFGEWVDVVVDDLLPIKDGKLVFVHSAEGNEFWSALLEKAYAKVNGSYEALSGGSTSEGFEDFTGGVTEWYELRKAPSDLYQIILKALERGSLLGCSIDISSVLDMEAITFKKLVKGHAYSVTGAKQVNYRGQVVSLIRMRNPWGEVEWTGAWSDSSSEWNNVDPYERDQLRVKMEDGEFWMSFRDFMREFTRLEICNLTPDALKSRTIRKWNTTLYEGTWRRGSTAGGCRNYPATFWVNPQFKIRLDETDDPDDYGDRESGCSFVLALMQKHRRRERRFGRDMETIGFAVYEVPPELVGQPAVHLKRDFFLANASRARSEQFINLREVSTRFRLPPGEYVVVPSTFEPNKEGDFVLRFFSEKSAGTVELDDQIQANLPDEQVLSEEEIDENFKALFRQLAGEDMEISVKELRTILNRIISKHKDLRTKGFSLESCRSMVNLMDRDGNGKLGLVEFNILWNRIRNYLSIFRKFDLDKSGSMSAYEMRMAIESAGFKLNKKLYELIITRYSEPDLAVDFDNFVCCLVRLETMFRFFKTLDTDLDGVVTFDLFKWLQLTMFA
Kind of data set: Inhibition of calpain 1 assessed as ratio of pseudo-first-order inhibition rate constant to inhibitor concentration.

Data set [10] addresses T4, Papain (Carica papaya) (UniProt P00784).
T4 sequence (whole entry): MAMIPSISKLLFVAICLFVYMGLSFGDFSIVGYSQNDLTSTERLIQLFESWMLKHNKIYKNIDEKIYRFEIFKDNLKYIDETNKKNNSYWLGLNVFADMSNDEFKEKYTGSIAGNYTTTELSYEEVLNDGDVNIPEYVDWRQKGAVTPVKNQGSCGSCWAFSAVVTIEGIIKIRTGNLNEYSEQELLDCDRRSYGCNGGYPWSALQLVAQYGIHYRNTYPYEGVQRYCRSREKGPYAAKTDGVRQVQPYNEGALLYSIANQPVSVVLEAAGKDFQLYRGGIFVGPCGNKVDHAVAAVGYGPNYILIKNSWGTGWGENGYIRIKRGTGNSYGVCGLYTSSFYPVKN
Kind of data set: Inhibition of papain assessed as ratio of pseudo-first-order inhibition rate constant to inhibitor concentration. In a few lines:
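Papain, about 0.29 mg/mL, incubated with inhibitor in 50 mM Hepes, 2.5 mM DTT, 2.5 mM EDTA, pH 7.5; aliquots taken over time into 53.7 µM Cbz-Phe-Arg-pNA; p-nitroanilide release read at 405 nm at room temperature; pseudo-first-order inactivation kinetics.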

Data set [11] addresses Cathepsin B (Homo sapiens) (UniProt P07858). Description: Inhibition of cathepsin B assessed as ratio of pseudo-first-order inhibition rate constant to inhibitor concentration.
Data set [12] deals with Lys-gingipain HG66 (Porphyromonas gingivalis) (UniProt P72197). Kind of data set: Inhibition of Porphyromonas gingivalis gingipain K assessed as ratio of pseudo-first-order inhibition rate constant to inhibitor concentration. The essentials: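 Gingipain K diluted to 4.61 nM in 0.2 M Tris-HCl, 0.1 M NaCl, 5 mM CaCl2, 2 mM DTT, pH 8.0 and incubated with inhibitor (DMSO) at room temperature; aliquots taken at intervals into buffer with Suc-Ala-Phe-Lys-AMC; fluorescence at 465 nm; pseudo-first-order kinetics.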

The target of data set [13] is T5, Clostripain (Clostridium histolyticum) (UniProt P09870).
T5 sequence (whole entry): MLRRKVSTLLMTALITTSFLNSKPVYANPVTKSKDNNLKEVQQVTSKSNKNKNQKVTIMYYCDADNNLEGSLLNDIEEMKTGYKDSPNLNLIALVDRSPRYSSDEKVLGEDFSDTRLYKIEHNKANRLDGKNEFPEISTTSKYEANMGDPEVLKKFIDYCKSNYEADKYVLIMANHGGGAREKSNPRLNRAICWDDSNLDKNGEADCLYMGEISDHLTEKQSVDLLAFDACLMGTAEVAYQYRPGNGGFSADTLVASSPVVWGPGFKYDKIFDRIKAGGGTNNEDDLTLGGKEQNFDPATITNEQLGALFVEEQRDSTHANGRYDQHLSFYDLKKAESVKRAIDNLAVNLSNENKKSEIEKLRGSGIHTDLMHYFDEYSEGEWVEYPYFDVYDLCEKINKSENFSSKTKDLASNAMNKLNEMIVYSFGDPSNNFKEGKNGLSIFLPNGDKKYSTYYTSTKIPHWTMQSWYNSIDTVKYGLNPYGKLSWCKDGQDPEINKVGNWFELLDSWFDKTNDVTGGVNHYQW
Kind of data set: Inhibition of sClostridium histolyticum clostripain assessed as ratio of pseudo-first-order inhibition rate constant to inhibitor concentration. Particulars: Hathewaya histolytica. In a few lines: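 Clostripain activated in 8 mM DTT, then incubated with inhibitor (DMSO) in 20 mM Tris-HCl, 10 mM CaCl2, 0.005% Brij 35, 2 mM DTT, pH 7.6; aliquots taken at intervals into buffer with Cbz-Phe-Arg-AMC; fluorescence at 465 nm; pseudo-first-order kinetics.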

Data set [14] in a line: Stability assessed as half life in citrate phosphate buffer at pH 6.8 in presence of dithiothreitol. Type of data set: physicochemical. Particulars: citrate phosphate buffer with dithiothreitol.
For data set [15], the system named is Schistosoma mansoni. Kind of data set: Inhibition of Schistosoma mansoni AE assessed as ratio of pseudo-first-order inhibition rate constant to inhibitor concentration. The essentials:
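Autoactivated recombinant SmAE added to six inhibitor concentrations (0–1 µM final) in 0.1 M citrate phosphate, 2 mM DTT, pH 6.8 with 20 µM Cbz-Ala-Ala-Asn-AMC; progress followed every 2 s for 30 min at 25 °C (ex 355, em 460 nm); kobs/[I] by nonlinear regression, corrected for substrate by factor 1.33.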

Active and inactive are the calls of the source. No cut-off for these calls is given here. Some results are limits rather than exact numbers.

For `C[C@H](NC(=O)OCc1ccccc1)C(=O)N[C@@H](C)C(=O)NN(CC(N)=O)C(=O)/C=C/C(=O)c1ccccc1`, the values for the IC50 in [1] and in [2] were ≥ 10000 nM and > 20000 nM, respectively. In [3], the outcome was inactive.

As for `C=CCOC(=O)/C=C/C(CC(N)=O)NC(=O)[C@H](C)NC(=O)[C@H](C)NC(=O)OCc1ccccc1` (stereo not given in full), in data set [4], the Ratio is 776 M⁻¹ s⁻¹.

In data set [1], `C/C=C/C=C/C(=O)N(CC(N)=O)NC(=O)[C@H](C)NC(=O)[C@H](C)NC(=O)OCc1ccccc1` gave an IC50 of 8000 nM. Also, in [3], the outcome was inactive.

Regarding `C[C@H](NC(=O)OCc1ccccc1)C(=O)N[C@@H](C)C(=O)NN(CC(N)=O)C(=O)COC(=O)c1ccccc1`, in data set [4], the Ratio came out at 13 M⁻¹ s⁻¹.

For the compound `C[C@H](NC(=O)OCc1ccccc1)C(=O)N[C@@H](C)C(=O)NN(CC(N)=O)C(=O)/C=C/C(=O)N1CCc2ccccc21`, the IC50 in data set [1] came to 50 nM; in data set [2], 18 nM; in data set [5], 70 nM. The result in data set [6], in data set [7], in [8], in data set [9], in data set [10] and in data set [11] was inactive. The outcome in data set [13] was inactive. Further, in data set [12], the Ratio stood at 1 M⁻¹ s⁻¹.

In the case of `C[C@H](NC(=O)OCc1ccccc1)C(=O)N[C@@H](C)C(=O)NN(CC(N)=O)C(=O)/C=C/C(=O)OCc1ccccc1`, the results for the IC50 in data set [1] and in data set [2] were 5 nM and < 1 nM, respectively. Further, the half-life in data set [14] was 2.5 min.

On to `C[C@H](NC(=O)OCc1ccccc1)C(=O)N[C@@H](C)C(=O)NN(CC(N)=O)C(=O)CCl`, for which, in data set [4], the Ratio was determined as 139000 M⁻¹ s⁻¹.

As to `CCN(CC)C(=O)/C=C/C(=O)N(CC(N)=O)NC(=O)[C@H](C)NC(=O)[C@H](C)NC(=O)OCc1ccccc1`, the figures for the IC50 in [1] and in [2] were 2000 nM and 2700 nM, respectively. For the same compound, the result in data set [3] was inactive. In data set [15], the Ratio was 17400 M⁻¹ s⁻¹.

Consider `C[C@H](NC(=O)OCc1ccccc1)C(=O)N[C@@H](C)C(=O)NN(CC(N)=O)C(=O)/C=C/C(=O)NCCc1ccccc1`, for which the IC50 came out at 10 nM in data set [1], 350 nM in [2] and 600 nM in data set [5]. Also, the outcome in data set [6], in data set [7], in data set [8], in data set [9], in data set [11] and in data set [12] was inactive. In addition, in data set [13], the outcome was inactive. In addition, the Ratio in [10] is 12 M⁻¹ s⁻¹.

The compound `CCOC(=O)[C@H]1O[C@@H]1C(=O)N(CC(N)=O)NC(=O)[C@H](C)NC(=O)[C@H](C)NC(=O)OCc1ccccc1` showed an IC50 in data set [5] of 53 nM. Moreover, the Ratio was found to be 17400 M⁻¹ s⁻¹ in data set [15] and 43000 M⁻¹ s⁻¹ in data set [4].

As usually defined, the IC50 is the concentration that gives 50% inhibition. A higher IC50 goes with weaker potency. As a reminder, the half-life is the time in which the quantity being followed falls by half.
